Experimental data published in ChEMBL document CHEMBL4033605 (J Nat Prod, 2017).
Values belong to the compound of their own block, whether it stands above or below them. Activity calls are given as the source filed them. No cut-off for these calls is given here. Where a SMILES comes first, the peptide text is derived from it.

How the values were obtained:
HCT-116 = experiment: Cytotoxic activity against human HCT116 cells incubated for 48 hrs by MTT assay; type: functional, cell-based; settings: HCT-116, 48 h
[1] = Cytotoxic activity against human H116 cells assessed as zone diffusion inhibition by measuring distance to perimeter (diffusion distance units) at 36 umol by disk diffusion soft agar colony inhibition assay (reference value: 0 unit); type: functional
[2] = Cytotoxic activity against human H125 cells assessed as zone diffusion inhibition by measuring distance to perimeter (diffusion distance units) at 36 umol by disk diffusion soft agar colony inhibition assay (reference value: 0 unit); type: functional
MCF7 [3] = experiment: Cytotoxic activity against human MCF7 cells assessed as zone diffusion inhibition by measuring distance to perimeter (diffusion distance units) at 36 umol by disk diffusion soft agar colony inhibition assay (reference value: 0 unit); type: functional
LNCaP [4] = experiment: Cytotoxic activity against human LNCAP cells assessed as zone diffusion inhibition by measuring distance to perimeter (diffusion distance units) at 36 umol by disk diffusion soft agar colony inhibition assay (reference value: 0 unit); type: functional
OVCAR-5 = experiment: Cytotoxic activity against human OVCAR5 cells assessed as zone diffusion inhibition by measuring distance to perimeter (diffusion distance units) at 36 umol by disk diffusion soft agar colony inhibition assay (reference value: 0 unit); type: functional
[5] = Cytotoxic activity against human U251N cells assessed as zone diffusion inhibition by measuring distance to perimeter (diffusion distance units) at 36 umol by disk diffusion soft agar colony inhibition assay (reference value: 0 unit); type: functional
PANC-1 = experiment: Cytotoxic activity against human PANC1 cells assessed as zone diffusion inhibition by measuring distance to perimeter (diffusion distance units) at 36 umol by disk diffusion soft agar colony inhibition assay (reference value: 0 unit); type: functional
CCRF-CEM [6] = experiment: Cytotoxic activity against human CEM cells assessed as zone diffusion inhibition by measuring distance to perimeter (diffusion distance units) at 36 umol by disk diffusion soft agar colony inhibition assay (reference value: 0 unit); type: functional
CFU-GM [7] = experiment: Cytotoxic activity against human CFU-GM cells assessed as zone diffusion inhibition by measuring distance to perimeter (diffusion distance units) at 36 umol by disk diffusion soft agar colony inhibition assay (reference value: 0 unit); type: functional
[8] = Cytotoxic activity against human H116 cells assessed as zone diffusion inhibition by measuring distance to perimeter (diffusion distance units) at 9 umol by disk diffusion soft agar colony inhibition assay (reference value: 0 unit); type: functional
[9] = Cytotoxic activity against human H125 cells assessed as zone diffusion inhibition by measuring distance to perimeter (diffusion distance units) at 9 umol by disk diffusion soft agar colony inhibition assay (reference value: 0 unit); type: functional
MCF7 [10] = experiment: Cytotoxic activity against human MCF7 cells assessed as zone diffusion inhibition by measuring distance to perimeter (diffusion distance units) at 9 umol by disk diffusion soft agar colony inhibition assay (reference value: 0 unit); type: functional
LNCaP [11] = experiment: Cytotoxic activity against human LNCAP cells assessed as zone diffusion inhibition by measuring distance to perimeter (diffusion distance units) at 9 umol by disk diffusion soft agar colony inhibition assay (reference value: 0 unit); type: functional
[12] = Cytotoxic activity against human U251N cells assessed as zone diffusion inhibition by measuring distance to perimeter (diffusion distance units) at 9 umol by disk diffusion soft agar colony inhibition assay (reference value: 0 unit); type: functional
CCRF-CEM [13] = experiment: Cytotoxic activity against human CEM cells assessed as zone diffusion inhibition by measuring distance to perimeter (diffusion distance units) at 9 umol by disk diffusion soft agar colony inhibition assay (reference value: 0 unit); type: functional
CFU-GM [14] = experiment: Cytotoxic activity against human CFU-GM cells assessed as zone diffusion inhibition by measuring distance to perimeter (diffusion distance units) at 9 umol by disk diffusion soft agar colony inhibition assay (reference value: 0 unit); type: functional
[15] = target: Dipeptidyl peptidase 4 (Homo sapiens) (UniProt P27487); experiment: Inhibition of human recombinant DPP4 at 10 uM using H-Gly-Pro AMC substrate incubated for 30 mins by spectrophotometry
Summary of the method: (§1)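 Human recombinant DPP4 was assayed in 20 mM Tris-HCl pH 8.0 with 100 mM NaCl and 1 mM EDTA. Compound in DMSO was tested at 10 µM final, with three-fold serial dilutions down to 1.5 nM. H-Gly-Pro-AMC substrate was added as a 200 µM solution. After 30 min at 37 °C, fluorescence was read at excitation 355 and emission 455 nm. Background wells had no enzyme. All conditions were run in triplicate.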

[16] = target: Dipeptidyl peptidase 4 (Homo sapiens) (UniProt P27487); experiment: Inhibition of human recombinant DPP4 at <3.33 uM using H-Gly-Pro AMC substrate incubated for 30 mins by spectrophotometry; summary of the method: as §1
NCI-H460 = experiment: Cytotoxic activity against human H460 cells incubated for 48 hrs by MTT assay; type: functional, cell-based; settings: NCI-H460, 48 h

Chain of Dipeptidyl peptidase 4 (Homo sapiens) (P27487 whole entry, looked up): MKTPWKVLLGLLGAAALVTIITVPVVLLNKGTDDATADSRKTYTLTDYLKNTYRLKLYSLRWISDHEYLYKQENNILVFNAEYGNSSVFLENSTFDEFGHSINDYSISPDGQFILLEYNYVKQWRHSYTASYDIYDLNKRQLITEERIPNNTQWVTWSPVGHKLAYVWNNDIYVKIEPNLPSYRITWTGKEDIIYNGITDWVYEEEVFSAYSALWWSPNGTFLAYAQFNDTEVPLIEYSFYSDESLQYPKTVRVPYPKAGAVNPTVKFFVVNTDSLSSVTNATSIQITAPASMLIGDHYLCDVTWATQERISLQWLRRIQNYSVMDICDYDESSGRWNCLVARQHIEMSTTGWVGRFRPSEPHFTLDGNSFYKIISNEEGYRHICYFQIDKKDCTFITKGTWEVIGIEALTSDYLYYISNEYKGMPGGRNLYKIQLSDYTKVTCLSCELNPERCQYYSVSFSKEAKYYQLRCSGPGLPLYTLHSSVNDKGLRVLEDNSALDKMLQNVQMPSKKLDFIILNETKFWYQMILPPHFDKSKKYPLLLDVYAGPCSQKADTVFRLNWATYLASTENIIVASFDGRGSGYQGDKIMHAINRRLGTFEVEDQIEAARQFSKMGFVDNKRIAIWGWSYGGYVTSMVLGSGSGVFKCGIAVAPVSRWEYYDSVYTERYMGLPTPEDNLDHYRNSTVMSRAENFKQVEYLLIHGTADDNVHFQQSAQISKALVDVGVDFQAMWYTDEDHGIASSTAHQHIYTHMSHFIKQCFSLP

inhibition [15]: 15.7%
inhibition [16]: inactive
SMILES: CC[C@H](C)[C@@H]1NC(=O)[C@@H]2CCCN2C(=O)[C@H](Cc2ccccc2)NC(=O)[C@H](C(C)C)NC(=O)[C@H](CC(C)C)NC(=O)[C@@H]2CCCN2C(=O)[C@@H]2CCCN2C(=O)[C@H](Cc2ccccc2)NC1=O (cyclo(LVFPIFPP))
IC50 (HCT-116): < 10000 nM
inhibition zone (IZ) [1]: 600 U
inhibition zone (IZ) [2]: 550 U
inhibition zone (IZ) (MCF7 [3]): 500 U
inhibition zone (IZ) (LNCaP [4]): 500 U
inhibition zone (IZ) (OVCAR-5): 200 U
inhibition zone (IZ) [5]: 500 U
inhibition zone (IZ) (PANC-1): 200 U
inhibition zone (IZ) (CCRF-CEM [6]): 600 U
inhibition zone (IZ) (CFU-GM [7]): 700 U
inhibition zone (IZ) [8]: 200 U
inhibition zone (IZ) [9]: 300 U
inhibition zone (IZ) (MCF7 [10]): 300 U
inhibition zone (IZ) (LNCaP [11]): 300 U
inhibition zone (IZ) [12]: 300 U
inhibition zone (IZ) (CCRF-CEM [13]): 350 U
inhibition zone (IZ) (CFU-GM [14]): 400 U

SMILES: COc1cccc2c1C(=O)c1c(O)c3c(c(O)c1C2=O)C[C@@](O)(C(=O)CO)C[C@@H]3O[C@H]1C[C@H](N)[C@H](O)[C@H](C)O1 [DOXORUBICIN]
IC50 (NCI-H460): 200 nM
